# Measurements of several laboratories.
# Protocols differ between the studies behind these lines.
# Target: Mitogen-activated protein kinase kinase kinase 10 (MAP3K10, Homo sapiens, UniProt Q02779)
SMILES,test,conditions,quantity,value
CN1CC(Oc2cnc(C#N)cc2-c2ccn3nc(NC(=O)C4CC4)cc3c2)C1,"enzyme activity, inhibitor",1 µM,inhibition,8%
CC/C(=N\NC(=O)NCc1cccc(O)c1)c1ccc(O)c(C)c1O,"enzyme activity, inhibitor",0.1 µM,inhibition,6.2%
CC(C)(C)c1nc(-c2cccc(NS(=O)(=O)c3c(F)cccc3F)c2F)c(-c2ccnc(N)n2)s1,"enzyme activity, inhibitor, radiometric",1 µM,remaining activity,91%
COc1cccc2c(NCc3ccccc3)nc(-n3c(N)nc4ccccc43)nc12,"target engagement in cells, inhibitor, chemoproteomics",20 mM,inhibition,17.4%
O=C(Nc1cnn(-c2csc(C(=O)NC3COC3)c2)c1)Nc1ccccc1Cl,"enzyme activity, inhibitor",5 µM,remaining activity,98.5%
COc1cc(Cl)c(C(=O)N[C@@H](CN[C@H]2CC[C@@H](N)CC2)Cc2ccc(C#N)cc2)cc1-c1ccc(CN[C@H](C)c2ccc(C)cc2)o1,"enzyme activity, inhibitor",1 µM,remaining activity,97%
Cc1cc(NC(=O)c2cccc3cc(-c4cccc5[nH]nc(N)c45)ccc23)ccc1F,"enzyme activity, inhibitor",0.1 µM,activity vs control,98%
N#CCCc1ccc2c(c1)-c1[nH]c3ccc([N+](=O)[O-])cc3c1CC(=O)N2,cell-free assay,0.5 µM,remaining signal,30%
CC(C)(O)c1cncc(-c2nc3ccc(F)cc3n2C2CC2)c1,"cell-free assay, competition with immobilised ligand",1 µM,remaining binding,100%
Oc1ccc(-c2nc(-c3ccncc3)c(-c3ccc(F)cc3)[nH]2)cc1,cell-free assay,0.5 µM,remaining signal,32.8%
O=C1NC(c2ccccn2)Sc2ccccc21 (stereo not drawn),"cell-free assay, competition with immobilised ligand",1 µM,remaining binding,94%
CNC(=O)c1cc(Oc2ccc(NC(=O)Nc3ccc(Cl)c(C(F)(F)F)c3)cc2)ccn1,cell-free assay,0.5 µM,remaining signal,104%
Cn1nc(C(=O)NCc2ccc(C(=O)O)cc2)cc1-c1ccc2[nH]ccc2c1,"cell-free assay, competition with immobilised ligand",0.1 µM,remaining binding,100%
Nc1ncnc2occ(-c3ccc(NC(=O)Nc4cc(C(F)(F)F)ccc4F)cc3)c12,"cell-free assay, inhibitor",20 µM,remaining signal,0%
CCCOc1ccc([C@@H]2[C@@H](C(=O)O)[C@H](c3ccc4c(c3)OCO4)CN2CC(=O)Nc2c(CC)cccc2CC)cc1,"cell-free assay, competition with immobilised ligand",1 µM,remaining binding,100%
Clc1ccc(Nc2nnc(Cc3ccncc3)c3ccccc23)cc1,cell-free assay,0.5 µM,remaining signal,110%
CS(=O)(=O)NCC[C@H](NC(=O)c1cncc2c1cnn2-c1ccc(F)cc1)c1ccnc(S(C)(=O)=O)c1,"cell-free assay, competition with immobilised ligand",1 µM,remaining binding,75%
COc1cc2c(N3CCN(C(=O)Nc4ccc(OC(C)C)cc4)CC3)ncnc2cc1OCCCN1CCCCC1,cell-free assay,0.5 µM,remaining signal,101%
